Laboratory results reported in ChEMBL document CHEMBL1156077, “Piperazinyl-glutamate-pyrimidines as potent P2Y12 antagonists for inhibition of platelet aggregation” (Bioorg Med Chem Lett, 2009).

Key:
[1] = Selectivity for human P2Y12 receptor over P2Y1
P2Y purinoceptor 12 [2] = biological target: T1, P2Y purinoceptor 12 (Homo sapiens, UniProt Q9H244); test: Binding affinity at human recombinant P2Y12 receptor expressed in CHO cells by radioligand binding assay; format: cell-based
In short: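 Washed membranes from CHO cells transfected with synthetic human P2Y12 gene. Compounds as 7-point threefold dilutions, triplicate, 1 h at room temperature. Nonspecific binding defined with 300 nM 2-MeSADP. Filtered, washed with ice-cold Tris pH 7.4. Single-site fit; IC50 converted to Ki by Cheng–Prusoff, geometric mean of n≥2.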

P2Y purinoceptor 12 [3] = biological target: T1, P2Y purinoceptor 12; test: Ratio of compound IC50 to AZD-6140 IC50 for P2Y12 receptor in human platelet rich plasma assessed as inhibition of ADP-induced platelet aggregation by light transmission aggregometry
In short: (§1)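 Human platelet-rich plasma was pre-incubated 5 min at 37 °C with compound across seven concentrations (10 down to 0.156). Aggregation was started with ADP (20, final) and followed by light transmission at 626 nm for 15 min at 37 °C. Duplicate concentration-response data were read at the 15-min end-point. IC50 was divided by the IC50 of AZD-6140 run on the same plate.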

P2Y purinoceptor 12 [4] = biological target: T1, P2Y purinoceptor 12; test: Ratio of compound IC50 to thienopyrimidine IC50 for P2Y12 receptor in human platelet rich plasma assessed as inhibition of ADP-induced platelet aggregation by light transmission aggregometry
In short: as §1, with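 “the thienopyrimidine reference” for “AZD-6140”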

[5] = Selectivity for human P2Y12 receptor over P2Y13

T1 sequence (Q9H244 whole entry): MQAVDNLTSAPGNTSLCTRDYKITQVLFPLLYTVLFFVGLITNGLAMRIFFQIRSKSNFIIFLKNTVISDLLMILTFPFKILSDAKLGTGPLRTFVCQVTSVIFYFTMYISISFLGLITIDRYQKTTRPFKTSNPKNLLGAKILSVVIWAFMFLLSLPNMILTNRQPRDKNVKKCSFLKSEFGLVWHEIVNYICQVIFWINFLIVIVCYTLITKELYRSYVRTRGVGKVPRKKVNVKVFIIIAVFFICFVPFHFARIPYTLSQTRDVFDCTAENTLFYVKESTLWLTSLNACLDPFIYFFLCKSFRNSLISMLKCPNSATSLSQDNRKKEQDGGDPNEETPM

Row | SMILES | fold change (FC) [1] | Ki (P2Y purinoceptor 12 [2]) [nM] | Ratio IC50 (P2Y purinoceptor 12 [3]) | Ratio IC50 (P2Y purinoceptor 12 [4]) | fold change (FC) [5]
1 | CCCCCOC(=O)N1CCN(C(=O)[C@H](CCC(=O)O)NC(=O)c2cc(N3CCC(CC(=O)NCC)CC3)nc(-c3ccccc3)n2)CC1 | > 340 | 0.67 | 1.6 | 0.3 | > 340
2 | CCCCCOC(=O)N1CCN(C(=O)[C@H](CCC(=O)O)NC(=O)c2cc(N3CC(OCC)C3)nc(-c3ccccc3)n2)CC1 | > 340 | 1.2 | 3.4 | 1 | > 340
3 | CCCCCOC(=O)N1CCN(C(=O)[C@H](CCC(=O)O)NC(=O)c2cc(OCC3CCN(C)CC3)nc(-c3ccccc3)n2)CC1 | > 340 | 5.7 | 3.7 | 0.5 | > 340
4 | CCCCCOC(=O)N1CCN(C(=O)[C@H](CCC(=O)O)NC(=O)c2cc(N3CCN(CC(=O)N4CCCC4)CC3)nc(-c3ccccc3)n2)CC1 | > 340 | 2.1 | 1.5 | 0.2 | > 340
5 | CCCCCOC(=O)N1CCN(C(=O)[C@H](CCC(=O)O)NC(=O)c2cc(N3CCN(C(N)=O)CC3)nc(-c3ccccc3)n2)CC1 | > 340 | 1.2 | 0.8 | 0.2 | > 340
6 | CCCCCOC(=O)N1CCN(C(=O)[C@H](CCC(=O)O)NC(=O)c2cc(N3CCN(C(C)=O)CC3)nc(-c3ccccc3)n2)CC1 | > 340 | 3.7 | 1 | 0.3 | > 340
7 | CCCCCOC(=O)N1CCN(C(=O)[C@H](CCC(=O)O)NC(=O)c2cc(N3CC(O)C3)nc(-c3ccccc3)n2)CC1 | > 340 | 2.5 | 4.6 | 0.8 | > 340
8 | CCCCCOC(=O)N1CCN(C(=O)[C@H](CCC(=O)O)NC(=O)c2cc(N3CCN(C(=O)N(C)C)CC3)nc(-c3ccccc3)n2)CC1 | > 340 | 2.9 | 1.5 | 0.3 | > 340
9 | CCCCCOC(=O)N1CCN(C(=O)[C@H](CCC(=O)O)NC(=O)c2cc(NCCCN(C)C)nc(-c3ccccc3)n2)CC1 | > 340 | 4.8 | 1.7 | 0.6 | > 340
10 | CCCCCOC(=O)N1CCN(C(=O)[C@H](CCC(=O)O)NC(=O)c2nc(-c3ccccc3)cc(N3CCN(CCOC)CC3)n2)CC1 | > 340 | 12 | 8.3 | 1.6 | > 340
11 | CCCCCOC(=O)N1CCN(C(=O)[C@H](CCC(=O)O)NC(=O)c2cc(N3CCC(COCCOC)CC3)nc(-c3ccccc3)n2)CC1 | > 340 | 4.3 | 1.2 | 0.3 | > 340
12 | CCCCCOC(=O)N1CCN(C(=O)[C@H](CCC(=O)O)NC(=O)c2cc(OCCCN3CCOCC3)nc(-c3ccccc3)n2)CC1 | > 340 | 2.8 | 8.3 | 1.4 | > 340
13 | CCCCCOC(=O)N1CCN(C(=O)[C@H](CCC(=O)O)NC(=O)c2nc(-c3ccccc3)cc(N3CCC(CNCC)CC3)n2)CC1 | > 340 | 11 | 1.6 | 0.4 | > 340
14 | CCCCCOC(=O)N1CCN(C(=O)[C@H](CCC(=O)O)NC(=O)c2nc(-c3ccccc3)cc(N3CCN(C(N)=O)CC3)n2)CC1 | > 340 | 5.8 | 4.7 | 1 | > 340
15 | CCCCCOC(=O)N1CCN(C(=O)[C@H](CCC(=O)O)NC(=O)c2nc(-c3ccccc3)cc(N3CCC(N4CCCC4)CC3)n2)CC1 | > 340 | 7.4 | 2.4 | 0.4 | > 340
16 | CCCCCOC(=O)N1CCN(C(=O)[C@H](CCC(=O)O)NC(=O)c2cc(N3CCN(CC(=O)N(C)C)CC3)nc(-c3ccccc3)n2)CC1 | > 340 | 2.6 | 0.5 | 0.1 | > 340
17 | CCCCOC(=O)N1CCN(C(=O)[C@H](CCC(=O)O)NC(=O)c2cc(N3CCC(N4CCOCC4)CC3)nc(-c3ccccc3)n2)CC1 | > 340 | 1.3 | 1.1 | 0.2 | > 340
18 | CCCCCOC(=O)N1CCN(C(=O)[C@H](CCC(=O)O)NC(=O)c2nc(-c3ccccc3)cc(N3CCC(C(=O)N4CCCC4)CC3)n2)CC1 | > 340 | 3.6 | 1.8 | 0.5 | > 340
19 | CCCCCOC(=O)N1CCN(C(=O)[C@H](CCC(=O)O)NC(=O)c2cc(N3CCC(C(=O)N(C)C)CC3)nc(-c3ccccc3)n2)CC1 | > 340 | 2.5 | 0.3 | 0.1 | > 340
20 | CCCCCOC(=O)N1CCN(C(=O)[C@H](CCC(=O)O)NC(=O)c2cc(N3CCOCC3)nc(-c3ccccc3)n2)CC1 | > 340 | 1 | 7.9 | 2 | > 340
21 | CCCCOC(=O)N1CCN(C(=O)[C@H](CCC(=O)O)NC(=O)c2cc(OCCOC)nc(-c3ccccc3)n2)CC1 | > 340 | 12 | 3.7 | 1 | > 340
22 | CCCCCOC(=O)N1CCN(C(=O)[C@H](CCC(=O)O)NC(=O)c2cc(N3CCC(CC(=O)NC)CC3)nc(-c3ccccc3)n2)CC1 | > 340 | 0.9 | 1.2 | 0.2 | > 340

Continued by falling Ki (P2Y purinoceptor 12 [2]), values first:

Row | fold change (FC) [1] | Ki (P2Y purinoceptor 12 [2]) [nM] | Ratio IC50 (P2Y purinoceptor 12 [3]) | Ratio IC50 (P2Y purinoceptor 12 [4]) | fold change (FC) [5] | SMILES
23 | > 340 | 15 | 3.7 | 0.9 | > 340 | CCCCOC(=O)N1CCN(C(=O)[C@H](CCC(=O)O)NC(=O)c2cc(OCC3CCN(C)CC3)nc(-c3ccccc3)n2)CC1
24 | > 340 | 6.8 | 3.5 | 0.8 | > 340 | CCCCCOC(=O)N1CCN(C(=O)[C@H](CCC(=O)O)NC(=O)c2nc(-c3ccccc3)cc(N3CCN(CC(=O)N(C)C)CC3)n2)CC1
25 | > 340 | 5.3 | 0.8 | 0.2 | > 340 | CCCCCOC(=O)N1CCN(C(=O)[C@H](CCC(=O)O)NC(=O)c2cc(N3CCC(OCCOC)CC3)nc(-c3ccccc3)n2)CC1
26 | > 340 | 5 | 1.6 | 0.5 | > 340 | CCCCCOC(=O)N1CCN(C(=O)[C@H](CCC(=O)O)NC(=O)c2cc(N3CCC(OC)CC3)nc(-c3ccccc3)n2)CC1
27 | > 340 | 3.6 | 1.5 | 0.4 | > 340 | CCCCCOC(=O)N1CCN(C(=O)[C@H](CCC(=O)O)NC(=O)c2nc(-c3ccccc3)cc(N3CCC(C(=O)N(CC)CC)CC3)n2)CC1
28 | > 340 | 3.1 | 3.3 | 0.6 | > 340 | CCCCCOC(=O)N1CCN(C(=O)[C@H](CCC(=O)O)NC(=O)c2cc(N3CCC(CC(=O)N(CC)CC)CC3)nc(-c3ccccc3)n2)CC1
29 | > 340 | 2.7 | 0.4 | 0.1 | > 340 | CCCCCOC(=O)N1CCN(C(=O)[C@H](CCC(=O)O)NC(=O)c2cc(N3CCC(CCN)CC3)nc(-c3ccccc3)n2)CC1
30 | > 340 | 2.7 | 1.3 | 0.3 | > 340 | CCCCCOC(=O)N1CCN(C(=O)[C@H](CCC(=O)O)NC(=O)c2cc(N3CCN(C)CC3)nc(-c3ccccc3)n2)CC1
31 | > 340 | 1.6 | 2 | 0.3 | > 340 | CCCCCOC(=O)N1CCN(C(=O)[C@H](CCC(=O)O)NC(=O)c2cc(N3CCC(CC(=O)N4CCCC4)CC3)nc(-c3ccccc3)n2)CC1
32 | > 340 | 1.4 | 2.7 | 0.4 | > 340 | CCCCOC(=O)N1CCN(C(=O)[C@H](CCC(=O)O)NC(=O)c2cc(N3CCC(OC)CC3)nc(-c3ccccc3)n2)CC1
33 | > 340 | 1.2 | 2.2 | 0.5 | > 340 | CCCCCOC(=O)N1CCN(C(=O)[C@H](CCC(=O)O)NC(=O)c2cc(NCCOC)nc(-c3ccccc3)n2)CC1
34 | > 340 | 0.99 | 2 | 0.4 | > 340 | CCCCCOC(=O)N1CCN(C(=O)[C@H](CCC(=O)O)NC(=O)c2cc(N3CCC(CN4CCCC4=O)CC3)nc(-c3ccccc3)n2)CC1
35 | > 340 | 0.79 | 0.6 | 0.1 | > 340 | CCCCOC(=O)N1CCN(C(=O)[C@H](CCC(=O)O)NC(=O)c2cc(N3CCC(C(=O)N(CC)CC)CC3)nc(-c3ccccc3)n2)CC1
